Only some compounds are listed: those with a hit (about 0.72% of all), similar ones and a draw of the others.
AI-2 QS mod: Vibrio harveyi AI-2 quorum sensing modulators, primary screen, JMH597 strain, luminescence/OD600 ratio; Vibrio harveyi JMH597 AI-2 luminescence/OD600 ratio, 9 h; active compounds read low; strain lacks LuxN and CqsS sensors; 0 = neutral-control median; activity change, % at 7.5 µM; 300,000 compounds, 0.4% hits; in the data active means activity change below about -75%, passing the limit was not always enough;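 further: luminescence divided by OD600 gain over 9 h not by final OD600 alone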
GSK3B inh: human GSK3beta kinase inhibitors, primary screen, biochemical, cell-free homogeneous, HTS | Glycogen synthase kinase-3 beta (Homo sapiens), P49841 | GST-GSK3beta kinase, ADP-Glo luminescence, 60 min; active compounds read low | activity score (negative = inhibition), % at 10 µM | 300,000 compounds, 0.038% hits;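 active means more than half of replicate wells score below -50%, meaning over 50% inhibition versus plate controls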
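Assay system: GST-tagged human GSK3beta kinase, cell-free; Input: 1.6 ng GSK3beta; Medium: Tris/MgCl2 kinase buffer; Timing: 60 min enzyme reaction, room temperature; Signal: ADP-Glo luminescence quantifying ADP generated by kinase; Evaluation: score relative to plate controls; Benchmarks: DMSO neutral wells and GW8510 at 20 µM as positive.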
PolyA inhibitor: polyadenylation inhibitors in yeast reporter cells, primary screen, luminescence, S. cerevisiae; S. cerevisiae SKY197-pL101 polyadenylation reporter, beta-gal luminescence; efflux-impaired pdr1/pdr3 knockout yeast; score 100 = 6 SD above DMSO; activity score, % at 12 µM; 300,000 compounds, 0.02% hits; AID 1875, 2009;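 active means lowest replicate activity score at least 50, where 100 means six control SD above control mean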;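 further: yeast exposed to compound for 9 h at 30 °C; higher score means more reporter readthrough which indicates perturbed polyadenylation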
GSK3A inh: blockers of GSK3A enzyme activity – biochemical, luminescence, cell-free homogeneous, HTS, primary screen; Glycogen synthase kinase-3 alpha (Homo sapiens), P49840; GSK-3 alpha kinase, ADP-Glo luminescence, 60 min; inhibition, % at 10 µM; 320,000 compounds, 0.1% hits; AID 2650, 2010;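 active means more than half of replicates show inhibition above 20%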;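 further: GST-tagged GSK-3 alpha with peptide substrate and 25 µM ATP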
CR mimetic SO: reduction of superoxide in aged yeast, primary screen, HTS | S. cerevisiae aged cells, superoxide DHE fluorescence; active compounds read low | superoxide response (% of plate mean), % at 10 µM | 330,000 compounds, 0.18% hits | AID 2690, 2010;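 active means superoxide response under a set limit, about three screen SD below normal, cut at about 65% in these data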;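 further: yeast aged for seven days with compound at 30 °C before DHE staining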
STK33 kinase inh: inhibitors of purified STK33 kinase, primary screen, biochemical, ADP-Glo luminescence, homogeneous, cell-free | Serine/threonine-protein kinase 33 (Homo sapiens), Q9BYT3 | MBP phosphorylation | inhibition, % at 10 µM | 320,000 compounds, 0.073% hits;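 active means inhibition at or above 25%, using the most active replicate where run in duplicate; inactive means inhibition below 25%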
Target sequence (Q9BYT3 whole entry, looked up): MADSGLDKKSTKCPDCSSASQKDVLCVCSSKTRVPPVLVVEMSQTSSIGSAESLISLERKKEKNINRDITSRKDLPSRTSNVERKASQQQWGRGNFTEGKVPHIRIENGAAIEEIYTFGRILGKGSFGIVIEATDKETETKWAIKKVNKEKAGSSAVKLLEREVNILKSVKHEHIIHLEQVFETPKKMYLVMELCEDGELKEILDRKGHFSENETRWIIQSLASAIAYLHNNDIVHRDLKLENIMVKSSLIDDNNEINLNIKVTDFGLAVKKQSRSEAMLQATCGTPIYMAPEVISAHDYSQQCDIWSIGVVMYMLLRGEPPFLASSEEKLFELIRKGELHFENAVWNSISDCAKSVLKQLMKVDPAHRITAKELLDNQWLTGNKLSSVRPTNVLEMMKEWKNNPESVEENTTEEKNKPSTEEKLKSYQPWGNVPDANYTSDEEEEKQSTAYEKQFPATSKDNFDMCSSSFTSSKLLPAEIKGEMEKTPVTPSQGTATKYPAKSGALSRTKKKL
Each line names hits and unclear results; the compound was inactive in the other large screens.

O=C(Nc1ccc(Oc2ccc(NC(=O)c3ccco3)c(NC(=O)c3ccco3)c2)cc1)c1ccco1	none
C=CCc1cccc(CNc2cnc3ccccc3c2)c1O	AI-2 QS mod -77
O=C(COc1ccc([N+](=O)[O-])cc1)NNC(=S)NC(=O)c1ccc(Br)cc1	AI-2 QS mod -127
Cc1ccc(CNC(=O)Nc2ccc3c(c2)N(C)C(=O)CS3)cc1	AI-2 QS mod -78
COc1ccc(OC)c(CCNC(=O)CN2C(=O)COc3ccc(S(=O)(=O)N4CCOCC4)cc32)c1	none
O=C(Nc1ccccc1)Nc1csc2ccccc12	CR mimetic SO 63
O=c1cc(-c2ccccc2)c2c(O)cc(O)cc2o1	GSK3B inh -58, GSK3A inh 72
Cc1ccccc1OCC(=O)Nc1ccc(C(=O)Nc2ccccc2C(=O)O)cc1	none
COc1ccc(-c2nc(-c3ccccn3)no2)cc1	STK33 kinase inh 29 (no result: PolyA inhibitor)
Cc1cc(C)cc(OCC(=O)O/N=C(\N)c2ccccn2)c1	AI-2 QS mod inconclusive
Cc1ccc(CNC(=O)CSc2ccc(-c3cccs3)nn2)cc1	none (no result: GSK3A inh, STK33 kinase inh)
O=C(NCc1ccccc1Cl)c1ccc(Br)o1	none
Cc1ccccc1NC(=O)CC(=O)Nc1ccccc1C	none
O=C(/C=C/c1ccco1)NC(=S)Nc1ccccc1	AI-2 QS mod -77
COc1cc(/C=C2\SC(N)=NC2=O)ccc1O	STK33 kinase inh 26
COc1ccc2nc(NC(=O)CCc3cc(OC)c(OC)c(OC)c3)sc2c1	none
O=C(Cn1cnc2c(nnn2Cc2ccc(F)cc2)c1=O)Nc1cccc(F)c1	none
O=[N+]([O-])c1cc(CN2CCCC2)c2cccnc2c1O	none (no result: AI-2 QS mod, GSK3B inh, PolyA inhibitor)
Cc1cccc(NC(=O)c2ccc([N+](=O)[O-])o2)c1C	none
CC(=O)Oc1ccc2occ(C(=O)c3ccccc3)c2c1	none
O=C(Nc1ccc([N+](=O)[O-])cc1)Nc1nc(-c2ccc(Cl)s2)cs1	AI-2 QS mod -86
O=C(CSc1ccccn1)Nc1nonc1[N+](=O)[O-]	AI-2 QS mod -88 (no result: GSK3A inh, STK33 kinase inh)
O=C(CSc1ccc2nnc(CCNC(=O)c3ccccc3)n2n1)NCCc1ccccc1	none
CCn1c(C)nc2cc(C(=O)NNC(=S)NC(=O)c3ccc(OC)cc3)ccc21	AI-2 QS mod -85
COc1ccc(C(=O)O/N=C(/c2ccccc2)c2ccncc2)cc1	none
C/C(=N\NC(=O)c1nnn(-c2nonc2N)c1-c1cccs1)c1cccc(O)c1	GSK3A inh 66
CCN(CC)CCNC(=O)c1ccc(NC(=O)C2CCN(c3ncnc4sc(C)c(C)c34)CC2)cc1	GSK3A inh 53
COC(CNC(=O)c1ccc2c(c1)ncn2C1CCCCCC1)OC	none
CCN(C(=O)c1cccnc1SC)C12CC3CC(CC(C3)C1)C2	none
COc1ccccc1NC(=O)c1ccc([N+](=O)[O-])o1	AI-2 QS mod -87
COc1cccc(CNC(=O)CCNS(=O)(=O)c2ccc(C)cc2)c1	none
Cc1ccc(/C(N)=N/OC(=O)CCc2ccccc2)cc1	AI-2 QS mod -77
Cn1c(SCc2nnc(-c3ccc(F)cc3)o2)nnc1C1COc2ccccc2O1 (stereo not given)	GSK3A inh 60
COc1cc(/C=C2\COC/C(=C\c3ccc(O)c(OC)c3)C2=O)ccc1O	none
O=C(O)COc1ccc2occ(C(=O)c3ccccc3)c2c1	GSK3A inh 83
CCOc1cc(C(c2c(O)nc(SC)[nH]c2=O)c2c(O)nc(SC)[nH]c2=O)ccc1O	none
COc1cc(C(=O)NCCCNc2ccc([N+](=O)[O-])cc2)cc(OC)c1OC	none
Cc1[nH]c2ccccc2c1C(=O)COC(=O)c1ccc([N+](=O)[O-])s1	AI-2 QS mod -128
CCN(CC(=O)NC(C)(C)C)C(=O)COc1c(Cl)cc(Cl)c2ccc(C)nc12	AI-2 QS mod -81
Cc1cc(N2O[C@]34C=C[C@]25C[C@@H](O)CC[C@]5(C)C3CC[C@]2(C)[C@@H]([C@H](C)/C=C/[C@H](C)C(C)C)CC[C@H]24)no1 (stereo not given in full)	CR mimetic SO 57 (no result: AI-2 QS mod, GSK3B inh, PolyA inhibitor, GSK3A inh, STK33 kinase inh)
COc1ccc(C(=O)O/N=C(\C)c2ccccc2)cc1	STK33 kinase inh 29
O=C(CN1C(=O)c2ccccc2S1(=O)=O)Nc1cccc(S(=O)(=O)N2CCCCC2)c1	none (no result: AI-2 QS mod, GSK3B inh, PolyA inhibitor)
COc1ccc(CNc2ccc3c(c2)ncn3C)cc1OC	none
CC12CCC(=O)N1C(C(=O)Nc1ccc(S(=O)(=O)N3CCCCC3)cc1)CS2 (stereo not given)	none
COc1ccc2oc3cc(C)[n+]([O-])c(-c4ccc(C)cc4)c3c2c1	GSK3B inh -55, GSK3A inh 53
O=C(Cc1noc2ccccc12)NNC(=S)Nc1ccc(Cl)cc1	none
CCS(=O)(=O)c1ccc(O)c(NC(=O)/C=C/c2ccc(Cl)cc2)c1	AI-2 QS mod -83
O=C(NCc1ccco1)c1cc2cc(Br)ccc2o1	none
O=C(COc1ccc(Br)cc1)NCCNC(=O)c1ccccn1	none
O=C1c2ccccc2-c2onc3ccc(NCCCn4ccnc4)c1c23	GSK3A inh 63, STK33 kinase inh 48
Cc1ccc2nc(NC(=O)COC(=O)c3ccc(Br)o3)sc2c1	none (no result: AI-2 QS mod, GSK3B inh, PolyA inhibitor)
CCCCCc1ccc(-c2ccc(=O)[nH]n2)cc1	AI-2 QS mod -77
O=C(NNc1nc2cc3c(cc2s1)OCCO3)c1ccc(F)cc1	AI-2 QS mod -90
OCCN1CCN(c2nc(-c3ccccc3O)nc3ccccc23)CC1	STK33 kinase inh 40
Cc1ccc(N(CC(O)CN2CCCCC2)S(=O)(=O)c2ccccc2)cc1 (stereo not given)	GSK3A inh 94
O=C(Cc1noc2ccccc12)Nc1ccc(Cl)cc1	AI-2 QS mod -84
CC(C)C[C@H](N)c1nnc(S(=O)(=O)Cc2ccc(F)cc2)o1	AI-2 QS mod -88
